Calls of active or inactive are those of the source. No cut-off for these calls is given here.
Experiments:
NCI-H23 = assay: Cytotoxicity against human NCI-H23 cells assessed as growth inhibition after 48 hrs by SRB assay; format: functional; details: NCI-H23, 48 h
MOLT-4 = assay: Cytotoxicity against human MOLT4 cells assessed as growth inhibition after 48 hrs by SRB assay; format: functional; details: MOLT-4, 48 h
[1] = Cytotoxicity against human NCI-ADR-RES cells assessed as growth inhibition after 48 hrs by SRB assay; format: functional
SW-620 = assay: Cytotoxicity against human SW620 cells assessed as growth inhibition after 48 hrs by SRB assay; format: functional; details: SW-620, 48 h
HL-60(TB) = assay: Cytotoxicity against human HL-60(TB) cells assessed as growth inhibition after 48 hrs by SRB assay; format: functional; details: HL-60, 48 h
PC-3 = assay: Cytotoxicity against human PC3 cells assessed as growth inhibition after 48 hrs by SRB assay; format: functional; details: PC-3, 48 h
MDA-MB-231 = assay: Cytotoxicity against human MDA-MB-231 cells assessed as growth inhibition after 48 hrs by SRB assay; format: functional; details: MDA-MB-231, 48 h
SNB-75 = assay: Cytotoxicity against human SNB75 cells assessed as growth inhibition after 48 hrs by SRB assay; format: functional; details: SNB-75, 48 h
CCRF-CEM = assay: Cytotoxicity against human CCRF-CEM cells assessed as growth inhibition after 48 hrs by SRB assay; format: functional
[2] = Cytotoxicity against human EKVX cells assessed as growth inhibition after 48 hrs by SRB assay; format: functional
RXF 393 = assay: Cytotoxicity against human RXF393 cells assessed as growth inhibition after 48 hrs by SRB assay; format: functional; details: RXF 393, 48 h
BT-549 = assay: Cytotoxicity against human BT549 cells assessed as growth inhibition after 48 hrs by SRB assay; format: functional; details: BT-549, 48 h
OVCAR-8 = assay: Cytotoxicity against human OVCAR8 cells assessed as growth inhibition after 48 hrs by SRB assay; format: functional; details: OVCAR-8, 48 h
MDA-MB-468 = assay: Cytotoxicity against human MDA-MB-468 cells assessed as growth inhibition after 48 hrs by SRB assay; format: functional; details: MDA-MB-468, 48 h
MDA-MB-435 = assay: Cell cycle arrest in human MDA-MB-435 cells assessed as […] at 25 nM after 24 hrs by FACS flow cytometric analysis; format: functional, cell-based
Outline: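 MDA-MB-435 cells plated and allowed to adhere 24 h, then exposed to drug for 24 h. Cells harvested, stained with Krishan's reagent, and DNA content analysed by flow cytometry.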

786-0 = assay: Cytotoxicity against human 786-0 cells assessed as growth inhibition after 48 hrs by SRB assay; format: functional; details: 786-0, 48 h
Tubulin (Sus scrofa) = Tubulin (Sus scrofa) (UniProt P02554+P02550); assay: Displacement of [3H]-colchicine from pig brain tubulin at 5 uM after 10 mins by scintillation counting analysis relative to control
Chain of Tubulin (Sus scrofa) (P02550 whole entry, looked up): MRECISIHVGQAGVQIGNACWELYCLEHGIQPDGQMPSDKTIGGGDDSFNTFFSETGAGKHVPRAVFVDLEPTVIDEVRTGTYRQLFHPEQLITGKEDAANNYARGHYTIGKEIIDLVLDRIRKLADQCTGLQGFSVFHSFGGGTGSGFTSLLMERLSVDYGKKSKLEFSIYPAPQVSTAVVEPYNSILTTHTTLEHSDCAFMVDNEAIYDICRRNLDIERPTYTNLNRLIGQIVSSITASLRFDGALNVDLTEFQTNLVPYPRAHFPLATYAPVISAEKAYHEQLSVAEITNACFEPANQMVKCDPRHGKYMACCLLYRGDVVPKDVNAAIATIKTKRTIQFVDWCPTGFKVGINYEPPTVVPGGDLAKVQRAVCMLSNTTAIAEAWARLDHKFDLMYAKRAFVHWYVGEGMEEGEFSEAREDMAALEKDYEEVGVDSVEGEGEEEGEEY
Chain of Tubulin (Sus scrofa) (P02554 whole entry, looked up): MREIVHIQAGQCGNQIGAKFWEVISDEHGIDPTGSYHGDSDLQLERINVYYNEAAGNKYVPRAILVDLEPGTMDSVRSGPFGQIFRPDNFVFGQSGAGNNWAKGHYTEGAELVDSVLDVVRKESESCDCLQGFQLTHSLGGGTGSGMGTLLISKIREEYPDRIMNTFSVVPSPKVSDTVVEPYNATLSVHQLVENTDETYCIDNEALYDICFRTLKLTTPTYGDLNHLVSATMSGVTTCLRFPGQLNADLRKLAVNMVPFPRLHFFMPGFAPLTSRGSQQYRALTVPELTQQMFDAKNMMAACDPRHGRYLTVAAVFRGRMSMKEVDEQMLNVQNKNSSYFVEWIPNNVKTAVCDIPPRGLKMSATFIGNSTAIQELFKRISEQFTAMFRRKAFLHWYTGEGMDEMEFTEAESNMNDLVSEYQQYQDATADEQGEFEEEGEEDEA

M14 = assay: Cytotoxicity against human M14 cells assessed as growth inhibition after 48 hrs by SRB assay; format: functional; details: M14, 48 h
[3] = Induction of microtubule depolymerization in rat A10 cells after 18 hrs by indirect immunofluorescence assay; format: cell-based
Outline: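 A-10 cells were exposed to vehicle or compound for 18 h, fixed, and microtubules were visualized by indirect immunofluorescence. EC50 is the concentration causing about 50% microtubule loss, from at least three independent experiments.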

ACHN = assay: Cytotoxicity against human ACHN cells assessed as growth inhibition after 48 hrs by SRB assay; format: functional
SR = assay: Cytotoxicity against human SR cells assessed as growth inhibition after 48 hrs by SRB assay; format: functional
U-251 = assay: Cytotoxicity against human U251 cells assessed as growth inhibition after 48 hrs by SRB assay; format: functional; details: U-251, 48 h
NCI-H460 = assay: Cytotoxicity against human NCI-H460 cells assessed as growth inhibition after 48 hrs by SRB assay; format: functional; details: NCI-H460, 48 h
MCF7 = assay: Cytotoxicity against human MCF7 cells assessed as growth inhibition after 48 hrs by SRB assay; format: functional; details: MCF7, 48 h
HCC 2998 = assay: Cytotoxicity against human HCC2998 cells assessed as growth inhibition after 48 hrs by SRB assay; format: functional; details: HCC 2998, 48 h
A549 = assay: Cytotoxicity against human A549 cells assessed as growth inhibition after 48 hrs by SRB assay; format: functional; details: A549, 48 h
KM12 = assay: Cytotoxicity against human KM12 cells assessed as growth inhibition after 48 hrs by SRB assay; format: functional; details: KM12, 48 h
OVCAR-5 = assay: Cytotoxicity against human OVCAR5 cells assessed as growth inhibition after 48 hrs by SRB assay; format: functional; details: OVCAR-5, 48 h
HOP-92 = assay: Cytotoxicity against human HOP92 cells assessed as growth inhibition after 48 hrs by SRB assay; format: functional; details: HOP-92, 48 h
RPMI-8226 = assay: Cytotoxicity against human RPMI8226 cells assessed as growth inhibition after 48 hrs by SRB assay; format: functional; details: RPMI-8226, 48 h
TK-10 = assay: Cytotoxicity against human TK10 cells assessed as growth inhibition after 48 hrs by SRB assay; format: functional; details: TK-10, 48 h
UO-31 = assay: Cytotoxicity against human UO31 cells assessed as growth inhibition after 48 hrs by SRB assay; format: functional; details: UO-31, 48 h
A498 = assay: Cytotoxicity against human A498 cells assessed as growth inhibition after 48 hrs by SRB assay; format: functional; details: A498, 48 h
NCI-H226 = assay: Cytotoxicity against human NCI-H226 cells assessed as growth inhibition after 48 hrs by SRB assay; format: functional; details: NCI-H226, 48 h
OVCAR-3 = assay: Cytotoxicity against human OVCAR3 cells assessed as growth inhibition after 48 hrs by SRB assay; format: functional; details: OVCAR-3, 48 h
SF-539 = assay: Cytotoxicity against human SF539 cells assessed as growth inhibition after 48 hrs by SRB assay; format: functional; details: SF-539, 48 h
HOP-62 = assay: Cytotoxicity against human HOP62 cells assessed as growth inhibition after 48 hrs by SRB assay; format: functional; details: HOP-62, 48 h
HT-29 = assay: Cytotoxicity against human HT-29 cells assessed as growth inhibition after 48 hrs by SRB assay; format: functional; details: HT-29, 48 h
UACC-62 = assay: Cytotoxicity against human UACC62 cells assessed as growth inhibition after 48 hrs by SRB assay; format: functional; details: UACC-62, 48 h
SNB-19 = assay: Cytotoxicity against human SNB19 cells assessed as growth inhibition after 48 hrs by SRB assay; format: functional; details: SNB-19, 48 h
SK-OV-3 = assay: Antiproliferative activity against human SKOV3 cells after 48 hrs by SRB assay; format: functional, cell-based; details: SK-OV-3, 48 h
Outline: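 Isogenic pairs: parental SK-OV-3 alongside its Pgp-overexpressing subline MDR-M6-6, and parental HeLa alongside βIII-tubulin-transfected HeLa. Antiproliferative IC50 measured by sulforhodamine B assay, averaged from at least three independent experiments ± SD. Relative resistance is the transduced-line IC50 divided by the parental-line IC50.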

SK-MEL-28 = assay: Cytotoxicity against human SK-MEL-28 cells assessed as growth inhibition after 48 hrs by SRB assay; format: functional; details: SK-MEL-28, 48 h

SMILES: COc1ccc(N(C)c2nc(C)nc3c2CC(C)C3)cc1.Cl (racemic)
- GI50 (NCI-H23): 16.4 nM
- GI50 (MOLT-4): 31.8 nM
- GI50 [1]: < 10 nM
- GI50 (SW-620): < 10 nM
- GI50 (HL-60(TB)): < 10 nM
- GI50 (PC-3): 14.6 nM
- GI50 (MDA-MB-231): 24.6 nM
- GI50 (SNB-75): < 10 nM
- GI50 (CCRF-CEM): 16.3 nM
- GI50 [2]: 19.6 nM
- GI50 (RXF 393): < 10 nM
- GI50 (BT-549): 21.9 nM
- GI50 (OVCAR-8): 32.8 nM
- GI50 (MDA-MB-468): < 10 nM
- Activity (MDA-MB-435): Active
- GI50 (786-0): 34.8 nM
- inhibition (INH) (Tubulin (Sus scrofa)): 84%
- GI50 (M14): 10.2 nM
- EC50 [3]: 56 nM
- GI50 (ACHN): 14.6 nM
- GI50 (SR): < 10 nM
- GI50 (U-251): 12.5 nM
- GI50 (NCI-H460): 23.4 nM
- GI50 (MCF7): < 10 nM
- GI50 (HCC 2998): 24 nM
- GI50 (A549): 24.4 nM
- GI50 (KM12): < 10 nM
- GI50 (OVCAR-5): 38.5 nM
- GI50 (HOP-92): 55.4 nM
- GI50 (RPMI-8226): 15.7 nM
- GI50 (TK-10): 292 nM
- GI50 (UO-31): 13.4 nM
- GI50 (A498): < 10 nM
- GI50 (NCI-H226): 31.5 nM
- GI50 (OVCAR-3): < 10 nM
- GI50 (SF-539): 11.4 nM
- GI50 (HOP-62): 19.4 nM
- GI50 (HT-29): 11.8 nM
- GI50 (UACC-62): < 10 nM
- GI50 (SNB-19): 36.9 nM
- IC50 (SK-OV-3): 38.6 nM
- GI50 (SK-MEL-28): < 10 nM

SMILES: COc1ccc(N(C)c2nc(C)nc3c2CCC3)cc1.Cl
- GI50 (NCI-H23): 22.3 nM
- GI50 (MOLT-4): 27.8 nM
- GI50 [1]: < 10 nM
- GI50 (SW-620): < 10 nM
- GI50 (HL-60(TB)): < 10 nM
- GI50 (PC-3): < 10 nM
- GI50 (MDA-MB-231): 25.9 nM
- GI50 (SNB-75): < 10 nM
- GI50 (CCRF-CEM): < 10 nM
- GI50 [2]: 34.8 nM
- GI50 (RXF 393): < 10 nM
- GI50 (BT-549): 21.8 nM
- GI50 (OVCAR-8): 21.8 nM
- GI50 (MDA-MB-468): < 10 nM
- Activity (MDA-MB-435): Active
- GI50 (786-0): 17.8 nM
- inhibition (Tubulin (Sus scrofa)): 92%
- GI50 (M14): < 10 nM
- EC50 [3]: 25.9 nM
- GI50 (ACHN): < 10 nM
- GI50 (SR): < 10 nM
- GI50 (U-251): < 10 nM
- GI50 (NCI-H460): 10.3 nM
- GI50 (MCF7): < 10 nM
- GI50 (HCC 2998): 16.4 nM
- GI50 (A549): 15 nM
- GI50 (KM12): < 10 nM
- GI50 (OVCAR-5): 36.4 nM
- GI50 (HOP-92): 16 nM
- GI50 (RPMI-8226): 14.3 nM
- GI50 (TK-10): 42.7 nM
- GI50 (UO-31): 46.1 nM
- GI50 (A498): < 10 nM
- GI50 (NCI-H226): 34.7 nM
- GI50 (OVCAR-3): < 10 nM
- GI50 (SF-539): < 10 nM
- GI50 (HOP-62): < 10 nM
- GI50 (HT-29): < 10 nM
- GI50 (UACC-62): < 10 nM
- GI50 (SNB-19): 17 nM
- IC50 (SK-OV-3): 11.3 nM
- GI50 (SK-MEL-28): < 10 nM

From ChEMBL document CHEMBL2424583, “Structure-activity relationship and in vitro and in vivo evaluation of the potent cytotoxic anti-microtubule agent N-(4-methoxyphenyl)-N,2,6-trimethyl-6,7-dihydro-5H-cyclopenta[d]pyrimidin-4-aminium chloride and its analogues as antitumor agents” (J Med Chem, 2013)
